RAD54 branch: inhibitors of human RAD54 branch migration; Q92698; 360,000 tested, 0.14% active; RAD54 Holliday junction branch migration, FAM/BHQ fluorescence; inhibition, % at 10.4 µM;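 active = mean normalized replicate activity at least 40 and at least half of replicates scoring 40 or more; inconclusive = only one of the two criteria met; inactive = mean below 40 and under half of replicates reaching 40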;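 note: 0% = median of neutral control wells and 100% = median of positive control wells; inhibitors cause a drop in the FAM fluorescence signal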
Ecoli rRNA inh: inhibits bacterial ribosomal RNA function over humanized ribosomes; 350,000 tested, 1.6% active; E. coli WT GFP vs humanized-ribosome RFP mutants, fluorescence, 24 h; hits give low values; DMSO median 0, no signal -100; GFP signal change (wild-type ribosome), % (concentration not given with the values);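 active = significant combined selectivity score with lowered wild-type GFP, culture density cut under 30%, mutant RFP and density less affected; inactive = any of these conditions unmet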
RAD52 inh: blocks human RAD52 DNA annealing; P43351; recombinant RAD52 DNA annealing, FRET fluorescence; inhibition, % at 18.7 µM; 360,000 tested, 0.46% active; AID 651710;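 active = every replicate showing at least 50% inhibition; inconclusive = mean inhibition at least 50% but not in every replicate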
Target sequence (P43351 whole entry, looked up): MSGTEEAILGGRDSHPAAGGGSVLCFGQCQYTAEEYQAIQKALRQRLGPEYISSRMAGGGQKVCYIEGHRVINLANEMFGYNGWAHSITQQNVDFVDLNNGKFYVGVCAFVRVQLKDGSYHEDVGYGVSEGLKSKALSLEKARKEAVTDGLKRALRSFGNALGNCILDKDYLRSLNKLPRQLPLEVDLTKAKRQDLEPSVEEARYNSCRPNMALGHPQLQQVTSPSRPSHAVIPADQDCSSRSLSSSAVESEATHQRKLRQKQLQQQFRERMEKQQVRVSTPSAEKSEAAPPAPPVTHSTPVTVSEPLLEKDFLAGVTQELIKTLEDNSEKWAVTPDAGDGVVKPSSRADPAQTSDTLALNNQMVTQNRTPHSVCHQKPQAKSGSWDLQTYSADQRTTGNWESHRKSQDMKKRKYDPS
Cneo AK release: Cryptococcus neoformans lysis via adenylate kinase release; C. neoformans lysis, adenylate kinase release luminescence, 4 h; normalised: neutral wells 0, clomiphene wells 100; 360,000 tested, 0.2% active; lysis activity, % at 15 µM;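 active = mean lysis activity across replicates of at least 80%, whatever share of replicates individually reach that level; inactive = mean lysis activity below 80%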
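Material – Cryptococcus neoformans yeast cells · Quantity – 5 × 10^6 yeast cells/mL · Buffer or medium – YPD medium · Compound – single dose · Timing – 4 h static compound exposure, 37 °C, read 1 h post-reagent · Signal – adenylate kinase release luminescence · Read-out basis – lysis from increased AK signal · Benchmarks – Clomiphene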
PglD inh: blocks C. jejuni PglD acetyltransferase activity. 360,000 tested, 0.098% active. purified PglD enzyme, DTNB colorimetric CoA detection. inhibition, % at 12.5 µM; in the data active = inhibition above about 16%, passing the limit was not always enough; inconclusive = no clear call, values can overlap the other calls
PglD confirm: blocks Campylobacter jejuni PglD acetyltransferase activity; 320 tested, under 10 active; shares compounds with PglD inh; Purified C. jejuni PglD, DTNB absorbance 412 nm; inhibition, % at 20 µM; AID 743156;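 active = mean inhibition across replicates of at least 20% with every single replicate also at 20% or more; inconclusive = mean inhibition at least 20% but some replicate falls below 20%; inactive = mean inhibition under 20% and not all replicates reach it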;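 note: initial rate of CoA release by acetyl transfer from AcCoA to the UDP-4-amino sugar; 0% = median of neutral control wells and 100% = median of positive control wells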
DNA binder FP: binds DNA, flagging false RAD52 inhibitor hits; AC50, µM; Salmon sperm DNA/acridine orange FP displacement, DNA binding; shares compounds with RAD52 inh; AID 652128; 1,000 tested, 8% active;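 active = fitted half-maximal concentration for signal loss at or below twice the highest dose tested, in every separate run, actives reach about 64 µM in these data; inconclusive = runs disagree, or flat partial signal loss, or poor fit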
* = called active by the depositor; i = inactive; u = inconclusive; x = not tested or not shown. Hits are enriched below; roughly 1.9% of the tested compounds scored in any of these assays.

SMILES	RAD54 branch	Ecoli rRNA inh	RAD52 inh	Cneo AK release	PglD inh	PglD confirm	others
NC(=O)[C@@H]1CCCCNc2c(F)cc([N+](=O)[O-])cc2C(=O)N[C@@H](CCCN=C(N)N)C(=O)NCC(=O)N1	10	0	61*	3	-4	x	DNA binder FP=i
CC(C)CCC(CCN1CCCC1)c1ccc2c(c1)OCO2 (stereo not given)	4	-7	-6	2	-1	x
Cc1ccc2nc(N(CCCN(C)C)C(=O)CN3C(=O)c4ccccc4C3=O)sc2c1	x	12	62*	x	x	x	DNA binder FP=i
Cc1cc(Cl)ccc1-c1cc2nc(NCCCN(C)C)n(C)c(=O)c2s1	24	-21	42	0	-6	x
CCN(CC)c1ccc(N=Cc2ccc([N+](=O)[O-])o2)cc1	x	x	-9	x	x	x
C[C@@H]1CN([C@@H](C)CO)C(=O)c2cccc(NS(C)(=O)=O)c2O[C@@H]1CN(C)Cc1ccccc1	4	4	-6	-5	5	x
Cc1cccc(OCCCC(=O)Nc2ccc(N(C)C)cc2)c1	x	-2	-16	x	x	x
COc1cc2c(cc1OC)C(c1ccccc1N)=NCC2	26	12	61*	-1	-2	x	DNA binder FP=i
COCCNC(=O)c1cccc2c(-c3cccc(C(N)=O)c3)coc12	6	-7	7	-1	-6	x
Cc1nn(Cc2ccccc2)c(Cl)c1/C=N/NC(=O)c1cccnc1	-7	6	-1	-1	25*	-3
C=CC(=O)Nc1cccc(Oc2nc(Nc3ccc(N4CCN(C)CC4)cc3OC)ncc2Cl)c1	x	-51	95*	x	x	x	DNA binder FP=i
COc1ccccc1C#Cc1ccc([C@@H]2[C@H]3CN(C(=O)C4CCCC4)CCCCN3[C@H]2CO)cc1	-1	x	44	0	5	x
C[C@@H]1CN([C@@H](C)CO)C(=O)c2cc(-c3ccccc3F)cnc2O[C@H]1CN(C)C(=O)CN(C)C	0	-1	13	-1	1	x
CN1CCN(c2ccc(NC(=O)c3cc(S(N)(=O)=O)ccc3N3CCOCC3)cc2)CC1	19	8	72*	5	-2	x	DNA binder FP=i
Cc1ccc(-c2csc(NC(=O)CSc3nc4ccccc4c(=O)n3CCCN(C)C)n2)cc1	x	-51	91*	x	x	x	DNA binder FP=i
COCc1cn(CC[C@@H]2CC[C@H](NC(=O)c3ccc(F)cc3)[C@@H](CO)O2)nn1	-7	2	-11	3	2	x
O=C(C[C@H]1CC[C@@H]2[C@H](COC[C@H](O)CN2S(=O)(=O)c2cccc(F)c2)O1)NC1CCC1	-11	2	10	-2	-1	x
CCc1cccc(NC(=S)N2CCC(c3ccccc3)C2)c1 (stereo not given)	x	-27	-4	x	x	x
COc1ccc(S(=O)(=O)N2CCCCC2)cc1NC(=S)Nc1ccccc1	9	x	x	1	23*	-2
CS(=O)(=O)N(CC(=O)NCCSc1ccccn1)c1cccc2ccccc12	1	6	3	-1	20*	-3
O=C(COC(=O)c1ccc([N+](=O)[O-])s1)NC(=O)NCc1ccccc1	3	x	-16	-2	31*	0
COCC(=O)NCCNc1nc2ccc(C)cc2cc1C	1	x	x	1	41*	-3
COc1cc(C(C)=O)ccc1OCc1cn(CC(=O)c2ccc(O)cc2)nn1	1	1	-13	11	-1	x
Cc1ccc(OCC(=O)N(C)CCc2ccccn2)cc1	-3	7	-11	0	24*	-1
c1csc(-c2ccc3nncn3c2)c1	-1	21	-21	-1	36*	0
SMILES	RAD54 branch	Ecoli rRNA inh	RAD52 inh	Cneo AK release	PglD inh	PglD confirm	others
CCC(C)[C@H](NC(=O)NC1CC1)C(=O)O (stereo not given in full)	-6	-8	4	1	27*	-4
CCOc1cc(/C=C/C(=O)NCCc2ccc(S(N)(=O)=O)cc2)ccc1OCC(C)C	x	-4	-11	x	x	x
Cc1cc(-c2n[nH]c(=S)n2/N=C/c2cccs2)n[nH]1	x	x	-13	x	x	x
Cc1ccccc1Cn1c(=O)n(Cc2ccco2)c(=O)c2ccccc21	6	x	x	-3	42*	7
CCn1c(=O)cc(SCC(=O)N2CCN(c3ccccc3OC)CC2)c2ccccc21	-1	x	x	1	33*	u
CCCC(=O)N1CCC2(CC1)CN(C(=O)c1ccc(F)cc1)[C@@H](CO)c1[nH]c3cc(OC)ccc3c12	x	-1	8	x	x	x
N#CC1=C(N)Oc2cc(N)ccc2C1c1cccc(F)c1 (stereo not given)	-5	16	-16	-1	72*	1
CCS(=O)(=O)N1CC2(CN(C(=O)Nc3cccc(F)c3)[C@H](CO)c3c2c2ccc(OC)cc2n3C)C1	x	-1	x	x	x	x
COc1ccc(NC(=O)c2ccco2)c(OC)c1	21	x	x	-3	-1	x
O=C(C[C@H]1C[C@H]2c3cc(NS(=O)(=O)c4ccc(F)cc4)ccc3O[C@H]2[C@@H](CO)O1)NCCc1ccccc1	5	0	-17	2	1	x
CCOC(=O)c1ccc(NC(=O)Nc2ccc(OC)c(OC)c2)cc1	13	x	x	-2	-7	x
Cc1ccc(Cc2c(-c3ccco3)nc3c(C)cc(Br)cn23)cc1	6	x	-107	3	3	x
CC1CCC2(CC1)NC(=O)N(CC(=O)NCc1ccc(Cl)cc1)C2=O (stereo not given)	0	-8	-12	-1	21*	1
CC1Oc2ccccc2N(CC(=O)N2CCCCC2)C1=O (stereo not given)	-2	5	0	-3	25*	u
Cc1ccccc1-c1nc(-c2ccc(NC(=O)c3ccc(Br)o3)cc2)no1	1	x	x	-7	31*	2
CCCC/C(O)=C1\C(=O)CCCC1=NCCc1c(C)[nH]c2ccc(OC)cc12	-2	-18*	-17	3	20*	-3
CCCNC(=O)N1C[C@@H](O)COC[C@@H]2O[C@H](CC(=O)O)CC[C@H]21	6	0	-8	0	0	x
CC=Cc1ccc2n(c1=O)C[C@@H]1[C@@H](CO)[C@H](C(=O)NCC)N(CC3CCOCC3)[C@H]21 (mixture of isomers)	x	0	x	x	x	x
C[C@H](CO)N1C[C@H](C)[C@@H](CN(C)Cc2ccc(-c3ccccc3)cc2)Oc2c(NC(=O)Nc3cccc4ccccc34)cccc2C1=O	x	-12	x	x	x	x
CC1=C(C)CS(=O)N(S(=O)(=O)c2ccc(Cl)cc2)C1 (stereo not given)	1	x	x	8	23*	0
CCCn1c(=N)c(C(=O)NC2CCCC2)cc2c(=O)n3cccc(C)c3nc21	9	x	x	-1	-4	x
CC(C)(C)c1ccc(-c2nnc3sc(-c4ccncc4)nn23)cc1	10	x	x	-2	24*	2
COc1ccc(/C(C)=N/Nc2ccc(C(=O)O)cc2)cc1OC	2	x	x	1	58*	0
